The values below come from ChEMBL document CHEMBL1131188, “Synthesis and cytotoxicity of 2-methyl-4, 9-dihydro-1-substituted-1H-imidazo[4,5-g]quinoxaline-4,9-diones and 2,3-disubstituted-5,10-pyrazino[2,3-g]quinoxalinediones” (J Med Chem, 1998).

pIC50: −log10 of the molar value.

In one assay the test system is MKN-45. In words: Cytotoxicity of compound against human gastric adenocarcinoma cell line (MKN 45). It counts as functional, cell-based. The method in brief:
(§1)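 MTT assay: compounds dissolved in DMSO at 1 mM (stock), diluted in RPMI-FCS to various concentrations; single-cell suspensions treated at 37 °C, 5% CO2 for 4 days; MTT added for further 4 h, acid–isopropanol added, OD read at 540 nm. Fractional inhibition = 1 − OD sample/control; IC50 from Chou median-effect analysis; mean of triplicate experiments.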

The subject of a further assay is PC-14. In words: Cytotoxicity of compound against human lung adenocarcinoma cell line (PC14). In kind it is functional, cell-based. An outline of the steps: as §1

For `CCc1nc2c(nc1CC)C(=O)c1nccnc1C2=O`, the pIC50 is 5.12 in the assay on MKN-45 (Homo sapiens, MKN-45) and 4.69 with PC-14 (Homo sapiens, PC-14).
As to `CCn1c(C)nc2c1C(=O)c1nccnc1C2=O`, the pIC50 in the assay on MKN-45 (Homo sapiens, MKN-45) was 4.03; in the assay with PC-14 (Homo sapiens, PC-14), 3.89.
In the same order, the values of `CCc1nc2c(nc1C)C(=O)c1nccnc1C2=O` are 4.89 and 4.17.
Turning to `Cc1nc2c(n1C)C(=O)c1nccnc1C2=O`, the pIC50 is 4.47 in the assay on MKN-45 (Homo sapiens, MKN-45) and 4.41 in the assay with PC-14 (Homo sapiens, PC-14).
In the same order, the values of `O=C1c2nccnc2C(=O)c2nccnc21` are 4.70 and 4.12.
In the same order, the values of `Cc1nc2c([nH]1)C(=O)c1nccnc1C2=O` are 4.70 and 4.08.
In the same order, the values of `Cc1nc2c(n1-c1ccc(Br)cc1)C(=O)c1nccnc1C2=O` are 5.89 and 4.34.
Turning to `Cc1nc2c(n1-c1ccccc1)C(=O)c1nccnc1C2=O`, the pIC50 was 4.64 in the assay with MKN-45 (Homo sapiens, MKN-45) and 3.90 in the assay on PC-14 (Homo sapiens, PC-14).
The matching figures for `Cc1nc2c(n1C(C)C)C(=O)c1nccnc1C2=O`: 4.21 and 4.11.
In the same order, the values of `Cc1nc2c(nc1C)C(=O)c1nccnc1C2=O` are 4.78 and 4.13.
Consider `O=C1c2nccnc2C(=O)c2nc(-c3ccccc3)c(-c3ccccc3)nc21`, for which the pIC50 with MKN-45 (Homo sapiens, MKN-45) was 4.08; in the assay on PC-14 (Homo sapiens, PC-14), 3.92.
The matching figures for `COc1cccc2c1C(=O)c1c(O)c3c(c(O)c1C2=O)C[C@@](O)(C(=O)CO)C[C@@H]3O[C@H]1C[C@H](N)[C@H](O)[C@H](C)O1` [DOXORUBICIN]: 5.50 and 6.54.
In the case of CISPLATIN, the pIC50 in the assay on MKN-45 (mkn-45) is 4.06; in the assay with PC-14 (pc-14), 5.41.
